Results: ChEMBL document CHEMBL3525987, “Assessment of exposure of metabolites in preclinical species and humans at steady state from the single-dose radiolabeled absorption, distribution, metabolism, and excretion studies: a case study” (Drug Metab Dispos, 2012)

Assays:
Canis familiaris [1] = assay: Drug level in beagle dog plasma treated with [14C]lixivaptan at 10 mg/kg, po administered as single dose measured after 2 hrs by liquid scintillation counting; type: ADME, organism-based, Canis lupus familiaris; parameters: dose 10 mg/kg, dosed compound name [14C]lixivaptan, route oral; conditions: in vivo
In short: (§1)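 Four male beagles fasted 18 h were gavaged once with [14C]lixivaptan at 10 mg/kg (2 ml/kg). The 5.0 mg/ml suspension was in deionized water with pluronic F68 (1.04 µCi/mg). Jugular K2EDTA plasma was taken at 2, 8 and 24 h and extracted twice with 2 volumes of acetonitrile. Profiling used C18 radio-HPLC (ammonium formate/acetonitrile gradient) with on-line flow scintillation detection. Each peak is reported as percent of plasma radioactivity.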

Canis familiaris [2] = assay: Drug level in beagle dog plasma treated with [14C]lixivaptan at 10 mg/kg, po administered as single dose measured after 8 hrs by liquid scintillation counting; type: ADME, organism-based, Canis lupus familiaris; parameters: dose 10 mg/kg, dosed compound name [14C]lixivaptan, route oral; conditions: in vivo; in short: as §1
Canis familiaris [3] = assay: Drug level in beagle dog plasma treated with [14C]lixivaptan at 10 mg/kg, po administered as single dose measured after 24 hrs by liquid scintillation counting; type: ADME, organism-based, Canis lupus familiaris; parameters: dose 10 mg/kg, dosed compound name [14C]lixivaptan, route oral; conditions: in vivo; in short: as §1
Homo sapiens [4] = assay: AUC (0 to 24 hrs) in human treated with [14C]lixivaptan at 100 mg, po administered as single dose; type: ADME, organism-based, Plasma; parameters: time < 24 hr, dose 100 mg, route oral, dosed compound name [14C]lixivaptan; conditions: in vivo
In short: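 Healthy young men fasted 10 h and took one oral dose of [14C]lixivaptan, 100 mg (200 µCi) as two capsules with water, eating 4 h later. Plasma from each subject at 0.5, 2, 4, 8, 12, 24 and 36 h was acetonitrile-extracted and profiled by C18 radio-HPLC (formic acid/acetonitrile gradient) with flow detection. Component concentrations were % of radioactivity × total plasma radioactivity, giving AUC0-24 in ng-equiv.h/ml.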

Canis familiaris [5] = assay: AUC (0 to 24 hrs) in beagle dog treated with [14C]lixivaptan at 10 mg/kg, po administered as single dose; type: ADME, organism-based, Canis lupus familiaris, Plasma; parameters: time < 24 hr, dose 10 mg/kg, dosed compound name [14C]lixivaptan, route oral; conditions: in vivo
Rattus norvegicus [6] = assay: AUC (0 to 24 hrs) in male Sprague-Dawley rat treated with [14C]lixivaptan at 10 mg/kg, po administered as single dose via gavage; type: ADME, organism-based, Plasma; parameters: time < 24 hr, dose 10 mg/kg, dosed compound name [14C]lixivaptan, route oral; conditions: in vivo
In short: (§2)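 Sprague-Dawley rats (9/gender) were fasted 18 h and gavaged once with [14C]lixivaptan at 10 mg/kg (10 ml/kg), about 29.8 µCi/mg, suspended in deionized water with pluronic F68. Plasma came by cardiac puncture under isoflurane at 1, 8 and 24 h (3/gender/time) and was extracted twice with 2 volumes of acetonitrile. C18 radio-HPLC with a flow scintillation detector gave percent of plasma radioactivity per peak.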

Rattus norvegicus [7] = assay: AUC (0 to 24 hrs) in female Sprague-Dawley rat treated with [14C]lixivaptan at 10 mg/kg, po administered as single dose via gavage; type: ADME, organism-based, Plasma; parameters: time < 24 hr, dose 10 mg/kg, dosed compound name [14C]lixivaptan, route oral; conditions: in vivo; in short: as §2
Rattus norvegicus [8] = assay: Toxicity in male Sprague-Dawley rat treated with [14C]lixivaptan at 10 mg/kg, po administered as single dose via gavage; type: organism-based; parameters: dose 10 mg/kg, dosed compound name [14C]lixivaptan, route oral; conditions: in vivo
Rattus norvegicus [9] = assay: Toxicity in female Sprague-Dawley rat treated with [14C]lixivaptan at 10 mg/kg, po administered as single dose via gavage; type: organism-based; parameters: dose 10 mg/kg, dosed compound name [14C]lixivaptan, route oral; conditions: in vivo
Canis familiaris [10] = assay: Toxicity in beagle dog treated with [14C]lixivaptan at 10 mg/kg, po administered as single dose via gavage; type: organism-based, Canis lupus familiaris; parameters: dose 10 mg/kg, dosed compound name [14C]lixivaptan, route oral; conditions: in vivo
Homo sapiens [11] = assay: Cmax in human treated with [14C]lixivaptan at 100 mg, po qd for 7 days; type: ADME, organism-based; parameters: dose 100 mg, route oral, dosed compound name [14C]lixivaptan; conditions: in vivo, 168 h
Homo sapiens [12] = assay: AUC in human treated with [14C]lixivaptan at 100 mg, po qd for 7 days; type: ADME, organism-based, Plasma; parameters: dosed compound name [14C]lixivaptan; conditions: in vivo, 168 h
Homo sapiens [13] = assay: Drug concentration at steady state in human treated with [14C]lixivaptan at 100 mg, po qd for 7 days by LC/MS/MS analysis; type: ADME, organism-based; parameters: dosed compound name Lixivaptan; conditions: in vivo, 168 h
In short: (§3)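 Phase 1 human study with lixivaptan 100 mg orally once daily and blood taken on the final day. Parent and two abundant metabolites were quantified in plasma with a validated LC-MS/MS assay.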

Homo sapiens [14] = assay: AUC at steady state in human treated with [14C]lixivaptan at 100 mg, po qd for 7 days by LC/MS/MS analysis; type: ADME, organism-based, Plasma; parameters: dosed compound name Lixivaptan; conditions: in vivo, 168 h; in short: as §3
[15] = Retention time of the compound by HPLC analysis; type: physicochemical; parameters: dosed compound name [14C]lixivaptan
Homo sapiens [16] = assay: Drug level in human plasma treated with [14C]lixivaptan at 100 mg, po administered as single dose measured after 0.5 hrs by liquid scintillation counting; type: ADME, organism-based; parameters: dosed compound name [14C]lixivaptan; conditions: in vivo
In short: (§4)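 Healthy male volunteers fasted ≥10 h, given single oral 100 mg (200 µCi) [14C]drug as two 50-mg capsules with 250 ml water. Plasma (from ~50 ml blood) at 0.5, 2, 4, 8, 12, 24, 36 h, profiled per subject. Acetonitrile extraction, C18 radio-HPLC with 0.2% formic acid acetonitrile/water gradient, on-line radioactivity detection as % plasma radioactivity; ng-equiv/ml from % × total radioactivity.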

Homo sapiens [17] = assay: Drug level in human plasma treated with [14C]lixivaptan at 100 mg, po administered as single dose measured after 2 hrs by liquid scintillation counting; type: ADME, organism-based; parameters: dosed compound name [14C]lixivaptan; conditions: in vivo; in short: as §4
Homo sapiens [18] = assay: Drug level in human plasma treated with [14C]lixivaptan at 100 mg, po administered as single dose measured after 4 hrs by liquid scintillation counting; type: ADME, organism-based; parameters: dosed compound name [14C]lixivaptan; conditions: in vivo; in short: as §4
Homo sapiens [19] = assay: Drug level in human plasma treated with [14C]lixivaptan at 100 mg, po administered as single dose measured after 8 hrs by liquid scintillation counting; type: ADME, organism-based; parameters: dosed compound name [14C]lixivaptan; conditions: in vivo; in short: as §4
Homo sapiens [20] = assay: Drug level in human plasma treated with [14C]lixivaptan at 100 mg, po administered as single dose measured after 12 hrs by liquid scintillation counting; type: ADME, organism-based; parameters: dosed compound name [14C]lixivaptan; conditions: in vivo; in short: as §4
Homo sapiens [21] = assay: Drug level in human plasma treated with [14C]lixivaptan at 100 mg, po administered as single dose measured after 24 hrs by liquid scintillation counting; type: ADME, organism-based; parameters: dosed compound name [14C]lixivaptan; conditions: in vivo; in short: as §4
Homo sapiens [22] = assay: Drug level in human plasma treated with [14C]lixivaptan at 100 mg, po administered as single dose measured after 36 hrs by liquid scintillation counting; type: ADME, organism-based; parameters: dosed compound name [14C]lixivaptan; conditions: in vivo; in short: as §4
Rattus norvegicus [23] = assay: Drug level in male Sprague-Dawley rat plasma treated with [14C]lixivaptan at 10 mg/kg, po administered as single dose via gavage measured after 1 hr by liquid scintillation counting; type: ADME, organism-based; parameters: dose 10 mg/kg, dosed compound name [14C]lixivaptan, route oral; conditions: in vivo
In short: (§5)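 Single oral gavage of [14C]drug (10 mg/kg, 10 ml/kg) as suspension in deionized water with pluronic F68, ~29.8 µCi/mg; SD rats fasted 18 h, fed 4 h post-dose. Blood by cardiac puncture under isoflurane, 3 rats/time/gender, into K2EDTA at 1, 8, 24 h; plasma extracted twice with 2 vol acetonitrile, radio-HPLC on C18 with flow radioactivity detection, expressed as % plasma radioactivity.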

Rattus norvegicus [24] = assay: Drug level in male Sprague-Dawley rat plasma treated with [14C]lixivaptan at 10 mg/kg, po administered as single dose via gavage measured after 8 hrs by liquid scintillation counting; type: ADME, organism-based; parameters: dose 10 mg/kg, dosed compound name [14C]lixivaptan, route oral; conditions: in vivo; in short: as §5
Rattus norvegicus [25] = assay: Drug level in male Sprague-Dawley rat plasma treated with [14C]lixivaptan at 10 mg/kg, po administered as single dose via gavage measured after 24 hrs by liquid scintillation counting; type: ADME, organism-based; parameters: dose 10 mg/kg, dosed compound name [14C]lixivaptan, route oral; conditions: in vivo; in short: as §5
Rattus norvegicus [26] = assay: Drug level in female Sprague-Dawley rat plasma treated with [14C]lixivaptan at 10 mg/kg, po administered as single dose via gavage measured after 1 hr by liquid scintillation counting; type: ADME, organism-based; parameters: dose 10 mg/kg, dosed compound name [14C]lixivaptan, route oral; conditions: in vivo; in short: as §2
Rattus norvegicus [27] = assay: Drug level in female Sprague-Dawley rat plasma treated with [14C]lixivaptan at 10 mg/kg, po administered as single dose via gavage measured after 8 hrs by liquid scintillation counting; type: ADME, organism-based; parameters: dose 10 mg/kg, dosed compound name [14C]lixivaptan, route oral; conditions: in vivo; in short: as §5
Rattus norvegicus [28] = assay: Drug level in female Sprague-Dawley rat plasma treated with [14C]lixivaptan at 10 mg/kg, po administered as single dose via gavage measured after 24 hrs by liquid scintillation counting; type: ADME, organism-based; parameters: dose 10 mg/kg, dosed compound name [14C]lixivaptan, route oral; conditions: in vivo; in short: as §2

## Cc1ccc(F)cc1C(=O)Nc1ccc(C(=O)Nc2ccccc2C(=O)O)c(Cl)c1
Canis familiaris [1]
  Compound recovery: 15.3%
Canis familiaris [2]
  Compound recovery: 29.7%
Canis familiaris [3]
  Compound recovery: 38.7%
Homo sapiens [4]
  AUC: 5180 ng.Eq.hr/ml
Canis familiaris [5]
  AUC: 22400 ng.Eq.hr/ml
Rattus norvegicus [6]
  AUC: 32100 ng.Eq.hr/ml
Rattus norvegicus [7]
  AUC: 11100 ng.Eq.hr/ml
Rattus norvegicus [8]
  Activity: Non-toxic
Rattus norvegicus [9]
  Activity: Non-toxic
Canis familiaris [10]
  Activity: Non-toxic
Homo sapiens [11]
  Cmax: 278 ng/mL
Homo sapiens [12]
  AUC: 5180 ng·h/mL
Homo sapiens [13]
  Css: 658 ng/mL
Homo sapiens [14]
  AUCss: 6610 ng·h/mL
[15]
  Retention_time: 24.5 min
Homo sapiens [16]
  Compound recovery: 1.5%
Homo sapiens [17]
  Compound recovery: 12.6%
Homo sapiens [18]
  Compound recovery: 19.6%
Homo sapiens [19]
  Compound recovery: 28.4%
Homo sapiens [20]
  Compound recovery: 30.1%
Homo sapiens [21]
  Compound recovery: 38.8%
Homo sapiens [22]
  Compound recovery: 35.2%
Rattus norvegicus [23]
  Compound recovery: 58.5%
Rattus norvegicus [24]
  Compound recovery: 73.9%
Rattus norvegicus [25]
  Compound recovery: 67.8%
Rattus norvegicus [26]
  Compound recovery: 9%
Rattus norvegicus [27]
  Compound recovery: 42.4%
Rattus norvegicus [28]
  Compound recovery: 97.4%
